The target of one test is Prothrombin (Homo sapiens, UniProt P00734). The test is described as follows: Inhibition of thrombin.
The next test deals with Coagulation factor X (Homo sapiens, UniProt P00742). The test is described as follows: Inhibition of factor 10a.
The next test addresses Coagulation factor XI (Homo sapiens, UniProt P03951). The test is described as follows: Inhibition of factor 11a.
Test [1] deals with Plasma. The test is described as follows: Anticoagulant activity in human plasma measured by activated […] time. The class given is functional. In short, it runs like this: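 Activated partial thromboplastin time in human plasma. Plasma was incubated with compound for 2 min. aPTT reagent was added and incubated 3 min. Prewarmed 30 mM CaCl2 was added and clotting was read up to 300 s. The concentration doubling clotting time was taken from the dose-response curve.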

The test system of test [2] is Plasma. Put plainly: Anticoagulant activity in human plasma measured by prothrombin time. The class given is functional. The method in brief:
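Human plasma with compound prewarmed 3 min at 37 °C, then prewarmed thromboplastin reagent containing calcium added; clotting read over 300 s. Concentration doubling clotting time (2× PT) derived from dose-response curve.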

For test [3], the species on record is Homo sapiens. Put plainly: Selectivity for factor 11a over factor 10a. In short, it runs like this:
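Fold selectivity compared IC50s against factor XIa and factor Xa, both in Tris-HCl/NaCl/Tween 20 buffer at pH 7.4. FXIa: Glp-Pro-Arg-AMC, 50 nM enzyme, 50 µM substrate, 15-30 min at 30 °C. FXa: H-Pro-Phe-Arg-AMC at twice those concentrations, 60 min.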

Another test has as its system Rattus norvegicus. Put plainly: Efficacy in rat venous thrombosis model assessed as reduction in thrombus weight at 0.25 mg/kg, iv. The test is classed as functional, organism-based. The arrangement: dose 0.25 mg/kg. The method in brief: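 Intravenous infusion at 0.0625 or 0.25 mg/kg in 0.1 M NaOAc pH 4.0 vehicle, started 5 min before induction; clot isolated and weighed 10 min postchallenge. n = 9; Tukey-Kramer test versus vehicle.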

For test [4], the species on record is Homo sapiens. The test is described as follows: Selectivity for factor 11a over thrombin. The method in brief: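 IC50s against factor XIa and thrombin were compared as fold selectivity. Both enzymes used Glp-Pro-Arg-AMC, with 50 nM enzyme and 50 µM substrate in Tris-HCl/NaCl/0.02% Tween 20 at pH 7.4. Ten-point endpoint assays ran for 15-30 min at 30 °C with AMC fluorescence read at 355/460 nm. IC50 came from a one-site dose-response fit.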

In the next test the target is Trypsin (Homo sapiens, UniProt P07477+P07478+P35030). The test is described as follows: Inhibition of trypsin. The class given is protein assay. In short, it runs like this:
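Trypsin activity was read with the fluorogenic substrate Glp-Pro-Arg-AMC. Conditions were 50 nM enzyme and 50 µM substrate in 100 mM Tris-HCl, 200 mM NaCl and 0.02% Tween 20 at pH 7.4. Ten-point dose-response endpoints were taken after 15-30 min at 30 °C. Released AMC was read at ex 355/em 460 nm, and IC50 came from a one-site nonlinear least-squares fit.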

Activity calls are given as the source filed them. No cut-off for these calls is given here.

Sequence of Coagulation factor XI (P03951 19-387 limits assumed): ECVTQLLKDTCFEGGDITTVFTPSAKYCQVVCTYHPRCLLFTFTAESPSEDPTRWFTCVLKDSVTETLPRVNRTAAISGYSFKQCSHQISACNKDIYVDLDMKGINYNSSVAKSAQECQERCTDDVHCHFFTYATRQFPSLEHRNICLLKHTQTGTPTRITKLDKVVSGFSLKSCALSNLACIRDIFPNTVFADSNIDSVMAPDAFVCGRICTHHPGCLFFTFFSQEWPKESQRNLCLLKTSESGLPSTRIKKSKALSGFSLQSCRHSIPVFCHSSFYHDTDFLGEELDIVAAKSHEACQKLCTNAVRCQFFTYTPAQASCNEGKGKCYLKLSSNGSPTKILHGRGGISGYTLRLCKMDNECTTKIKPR
Sequence of Coagulation factor XI (P03951 388-625 limits assumed): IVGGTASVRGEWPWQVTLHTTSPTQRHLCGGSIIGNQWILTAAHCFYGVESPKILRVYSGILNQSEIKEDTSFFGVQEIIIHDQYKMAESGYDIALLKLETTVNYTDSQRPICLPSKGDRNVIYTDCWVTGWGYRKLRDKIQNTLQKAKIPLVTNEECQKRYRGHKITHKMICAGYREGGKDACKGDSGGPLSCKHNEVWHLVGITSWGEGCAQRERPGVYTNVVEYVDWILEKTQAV
Sequence of Coagulation factor X (P00742 41-179 limits assumed): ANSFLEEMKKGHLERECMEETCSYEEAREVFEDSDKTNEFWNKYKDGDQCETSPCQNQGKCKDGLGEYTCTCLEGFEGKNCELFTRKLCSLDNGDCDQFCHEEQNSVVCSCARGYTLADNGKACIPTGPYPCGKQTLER
Sequence of Coagulation factor X (P00742 235-488 limits assumed): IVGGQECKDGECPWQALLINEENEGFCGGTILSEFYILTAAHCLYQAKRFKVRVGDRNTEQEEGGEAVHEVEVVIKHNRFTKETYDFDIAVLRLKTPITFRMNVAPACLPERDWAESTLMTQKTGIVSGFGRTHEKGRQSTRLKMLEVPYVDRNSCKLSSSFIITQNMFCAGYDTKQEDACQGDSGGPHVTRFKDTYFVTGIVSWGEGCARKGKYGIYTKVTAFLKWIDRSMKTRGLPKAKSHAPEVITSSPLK

In the case of `CC(=O)N[C@@H](CC(C)C)C(=O)N[C@H](C(=O)N[C@@H](CCCN=C(N)N)C(=O)c1nccs1)C(C)C`, the IC50 at Prothrombin and against Coagulation factor X was over 200 µM in each case.
On to `CC(C)C[C@H](NC(=O)NCc1ccccc1)C(=O)N[C@H](C(=O)N[C@@H](CCCNC(=N)N)C(=O)c1nccs1)C(C)C`, for which the IC50 – broadly, the concentration that inhibits the measured activity by half – was 0.136 µM against Coagulation factor XI, 2.8 µM against Prothrombin and over 20 µM against Coagulation factor X.
For `CC(C)[C@H](NC(=O)[C@H](Cc1c[nH]c2ccccc12)NC(=O)N[C@H](C)c1ccc(Br)cc1)C(=O)N[C@@H](CCCNC(=N)N)C(=O)c1nccs1` the same measures were 0.029 µM, 0.71 µM and 2.1 µM.
`CC(C)[C@H](NC(=O)[C@@H](NC(=O)N[C@H](C)c1ccc(Br)cc1)C1CCCCC1)C(=O)N[C@@H](CCCNC(=N)N)C(=O)c1nccs1` had a 2aPTT in the test with Plasma [1] of 15.4 µM. In addition, the 2PT in the test on Plasma [2] came out at 178.6 µM. The IC50 against Coagulation factor XI is 0.01 µM; on Prothrombin it was 0.976 µM; against Coagulation factor X it was 2.7 µM.
With `CC(C)[C@H](NC(=O)[C@H](Cc1ccccc1)NNC(=O)NCc1ccc(F)cc1)C(=O)N[C@@H](CCCNC(=N)N)C(=O)c1nccs1`, the IC50 worked out at 0.16 µM on Coagulation factor XI and 4.3 µM at Prothrombin.
Molecule `CC(C)[C@H](NC(=O)[C@H](Cc1ccccc1)NNC(=O)Cc1ccco1)C(=O)N[C@@H](CCCNC(=N)N)C(=O)c1nccs1` came in with an IC50 against Coagulation factor XI of 2.6 µM.
Consider `CC(C)C[C@H](NC(=O)NCc1ccc(Cl)cc1Cl)C(=O)N[C@H](C(=O)N[C@@H](CCCN=C(N)N)C(=O)c1nccs1)C(C)C`, for which the values for the IC50 against Coagulation factor XI, at Prothrombin and against Coagulation factor X were 0.045 µM, 0.386 µM and 13 µM, respectively.
As for `CC(C)C[C@H](NC(=O)NCc1ccc(F)cc1)C(=O)N[C@H](C(=O)N[C@@H](CCCNC(=N)N)C(=O)c1nccs1)C(C)C`, the IC50 at Coagulation factor XI was 0.114 µM; at Prothrombin, 3.1 µM; at Coagulation factor X, over 20 µM.
For `CC(C)[C@H](NC(=O)[C@H](Cc1ccccc1)NNC(=O)c1ccco1)C(=O)N[C@@H](CCCNC(=N)N)C(=O)c1nccs1`, the IC50 at Coagulation factor XI turned out to be 2.2 µM.
As for `CC(C)C[C@H](NC(=O)NCc1ccc(Cl)c(Cl)c1)C(=O)N[C@@H](Cc1ccccc1)C(=O)N[C@@H](CCCN=C(N)N)C(=O)c1nccs1`, the IC50 against Coagulation factor XI was 0.71 µM; against Prothrombin, 27 µM; on Coagulation factor X, 8.5 µM.
For `CCOC(=O)C(Cc1ccccc1)NC(=O)NN[C@@H](Cc1ccccc1)C(=O)N[C@H](C(=O)N[C@@H](CCCNC(=N)N)C(=O)c1nccs1)C(C)C` (stereo not given in full) the same measures were 0.258 µM, 2.1 µM and 14.3 µM.
`CC(C)[C@H](NC(=O)[C@H](Cc1ccccc1)NNC(=O)NCc1ccc(Cl)c(Cl)c1)C(=O)N[C@@H](CCCNC(=N)N)C(=O)c1nccs1`: the IC50 was determined as 0.09 µM against Coagulation factor XI, 6.7 µM at Prothrombin and 14.2 µM against Coagulation factor X.
For `CC(C)[C@H](NC(=O)[C@H](CCCN=C(N)N)NC(=O)N[C@H](C)c1ccc(Br)cc1)C(=O)N[C@@H](CCCN=C(N)N)C(=O)c1nccs1` the same measures were 0.007 µM, 0.44 µM and 0.25 µM.
For `CC(C)[C@H](NC(=O)[C@H](Cc1ccc(O)cc1)NC(=O)N[C@H](C)c1ccc(Br)cc1)C(=O)N[C@@H](CCCNC(=N)N)C(=O)c1nccs1`, the Selectivity ratio is 267 in the test listed under Homo sapiens [3] and 340 in the test filed under Homo sapiens [4]. In the test on Rattus norvegicus, the result was Active. Further, the 2aPTT with Plasma [1] was 2.4 µM. This molecule returned a 2PT in the test on Plasma [2] of 25 µM. Also, the 50% inhibitory concentration (IC50) against Trypsin amounted to 0.012 µM.
As to `CC(C)[C@H](NC(=O)[C@H](Cc1cccnc1)NC(=O)N[C@H](C)c1ccc(Br)cc1)C(=O)N[C@@H](CCCNC(=N)N)C(=O)c1nccs1`, in the test listed under Homo sapiens [3], the Selectivity ratio came out at 200. The same molecule gave a 2aPTT in the test on Plasma [1] of 2.4 µM. The 2PT in the test on Plasma [2] was determined as 31 µM. Further, the IC50 was found to be 0.012 µM at Coagulation factor XI, 1.4 µM on Prothrombin and 1.4 µM against Coagulation factor X.
Turning to `CC(C)C[C@H](NC(=O)NCc1ccc(Cl)c(Cl)c1)C(=O)N[C@H](C(=O)N[C@@H](CCCN=C(N)N)C(=O)c1nccs1)C(C)C`, the concentration for half-maximal inhibition (IC50) at Coagulation factor XI is 0.063 µM; against Prothrombin, 0.876 µM; against Coagulation factor X, over 20 µM.
For `CC(C)C[C@H](NC(=O)NCc1ccc(Cl)c(Cl)c1)C(=O)N[C@H](C(=O)N[C@@H](CCCNC(=N)N)C(=O)c1nccs1)C1CCCCC1` the same measures were 0.34 µM, 7.7 µM and over 200 µM.
For `CCOC(=O)C(CC(C)C)NC(=O)NN[C@@H](Cc1ccccc1)C(=O)N[C@H](C(=O)N[C@@H](CCCNC(=N)N)C(=O)c1nccs1)C(C)C` (stereo not given in full) the same measures were 0.403 µM, 2.1 µM and 15.4 µM.
For `CC(C)C[C@H](NC(=O)NCc1ccc(Cl)c(Cl)c1)C(=O)N[C@@H](C)C(=O)N[C@@H](CCCNC(=N)N)C(=O)c1nccs1` the same measures were 0.92 µM, 10 µM and 22 µM.
In the case of `CC(C)C[C@H](NC(=O)NCc1ccc(Cl)c(Cl)c1)C(=O)N[C@@H](Cc1ccc(O)cc1)C(=O)N[C@@H](CCCNC(=N)N)C(=O)c1nccs1`, the figures for the IC50 at Coagulation factor XI, against Prothrombin and against Coagulation factor X were 0.2 µM, 1 µM and 1.7 µM, respectively.
For `CC(C)[C@H](NC(=O)[C@H](Cc1ccccc1)NNC(=O)Nc1ccccc1)C(=O)N[C@@H](CCCNC(=N)N)C(=O)c1nccs1` the same measures were 1.92 µM, 0.935 µM and over 20 µM.
Consider `CC(C)[C@H](NC(=O)[C@H](Cc1cccnc1)NC(=O)N[C@H](C)c1ccc(F)cc1)C(=O)N[C@@H](CCCN=C(N)N)C(=O)c1nccs1`, for which the IC50 on Coagulation factor XI turned out to be 0.028 µM; on Prothrombin, 0.523 µM.
As to `CC(C)[C@H](NC(=O)[C@H](Cc1cccnc1)NC(=O)N[C@@H](C)c1ccc(F)cc1)C(=O)N[C@@H](CCCNC(=N)N)C(=O)c1nccs1`, the figures for the IC50 on Coagulation factor XI and at Prothrombin were 0.533 µM and 0.606 µM, respectively.
As for `CC(C)[C@H](NC(=O)[C@@H](NC(=O)N[C@@H](C)c1ccc(Br)cc1)C1CCCCC1)C(=O)N[C@@H](CCCN=C(N)N)C(=O)c1nccs1`, the figures for the IC50 against Coagulation factor XI, against Prothrombin and against Coagulation factor X were 0.132 µM, 5.6 µM and 14.9 µM, respectively.
With `CC(C)C[C@H](NC(=O)OCc1ccccc1)C(=O)N[C@H](C(=O)N[C@@H](CCCN=C(N)N)C(=O)c1nccs1)C(C)C`, on Coagulation factor XI, half-maximal inhibition (IC50) was put at 0.356 µM.
Take `CC(C)[C@H](NC(=O)[C@H](CCCNC(N)=O)NC(=O)N[C@H](C)c1ccc(Br)cc1)C(=O)N[C@@H](CCCNC(=N)N)C(=O)c1nccs1`: in the test on Plasma [1], the 2aPTT was 1.35 µM. In the test with Plasma [2], this molecule gave a 2PT of 48.6 µM. Also, the IC50 stood at 0.03 µM on Coagulation factor XI, 1.1 µM against Prothrombin and 1.9 µM at Coagulation factor X.
As to `CCC(C)[C@H](NC(=O)[C@H](CC(C)C)NC(=O)NCc1ccc(Cl)c(Cl)c1)C(=O)N[C@@H](CCCN=C(N)N)C(=O)c1nccs1` (stereo not given in full), the values for the IC50 against Coagulation factor XI, against Prothrombin and on Coagulation factor X were 0.076 µM, 2.6 µM and 85 µM, respectively.
With `CC(C)C[C@H](NC(=O)NC(C)c1ccc(Br)cc1)C(=O)N[C@H](C(=O)N[C@@H](CCCNC(=N)N)C(=O)c1nccs1)C(C)C` (stereo not given in full), the Selectivity ratio in the test filed under Homo sapiens [3] is 1500; in the test listed under Homo sapiens [4] it was 140. Also, the IC50 on Coagulation factor XI amounted to 0.01 µM; against Prothrombin, 1.4 µM; at Coagulation factor X it was 15 µM.
In the test with Plasma [1], `CC(C)[C@H](NC(=O)[C@H](CC(N)=O)NC(=O)N[C@H](C)c1ccc(Br)cc1)C(=O)N[C@@H](CCCNC(=N)N)C(=O)c1nccs1` showed a 2aPTT of 0.56 µM. In the test on Plasma [2], this molecule returned a 2PT of 26.3 µM. In addition, the half-maximal inhibitory concentration (IC50) came to 0.008 µM against Coagulation factor XI, 0.4 µM against Prothrombin and 1.6 µM against Coagulation factor X.
For the molecule `CC(C)C[C@H](NC(=O)NCc1ccc(Cl)c(Cl)c1)C(=O)N[C@H](C(=O)N[C@@H](CCCN=C(N)N)C(=O)c1nccs1)C(C)(C)C`, the values for the IC50 against Coagulation factor XI, on Prothrombin and at Coagulation factor X were 9.2 µM, 12 µM and over 200 µM, respectively.
Molecule `CC(C)[C@H](NC(=O)[C@H](Cc1ccccc1)NNS(=O)(=O)c1ccc(Cl)c(Cl)c1)C(=O)N[C@@H](CCCNC(=N)N)C(=O)c1nccs1` yielded a concentration for half-maximal inhibition (IC50) on Coagulation factor XI of 2.3 µM.

Source of the values: ChEMBL document CHEMBL1138224, “Design, synthesis, and biological evaluation of peptidomimetic inhibitors of factor XIa as novel anticoagulants” (J Med Chem, 2006).
